Active and inactive are the calls of the source. The rule behind the calls is not given here.
What follows are compounds tested against N-acetyllactosaminide alpha-1,3-galactosyltransferase (Mus musculus) (UniProt P23336) (assay: Inhibition of galactosyltransferase activity secreted by L1210 leukemia cells grown in mouse peritoneal ascites at 50 ug/mL (89 uM)). Settings: not given.
Assay type: cell-based
Procedure, shortened: (§1)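 Galactosyltransferase from cell-free ascites fluid of DBA/2J mice implanted 5-7 days earlier with 10^5 L1210 cells, cells removed by centrifugation. Medium: ovalbumin 1 mg/mL acceptor, 0.1 M cacodylate pH 7.0, 10 mM MnCl2, 2 mM AMP, inhibitor 20 or 50 ug/mL, UDP-galactose varied 1-80 uM plus UDP-[3H]galactose. 30 min, 37 °C. Stopped with PTA/HCl; washed precipitate scintillation-counted. Duplicates.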

Chain of N-acetyllactosaminide alpha-1,3-galactosyltransferase (Mus musculus) (P23336 whole entry): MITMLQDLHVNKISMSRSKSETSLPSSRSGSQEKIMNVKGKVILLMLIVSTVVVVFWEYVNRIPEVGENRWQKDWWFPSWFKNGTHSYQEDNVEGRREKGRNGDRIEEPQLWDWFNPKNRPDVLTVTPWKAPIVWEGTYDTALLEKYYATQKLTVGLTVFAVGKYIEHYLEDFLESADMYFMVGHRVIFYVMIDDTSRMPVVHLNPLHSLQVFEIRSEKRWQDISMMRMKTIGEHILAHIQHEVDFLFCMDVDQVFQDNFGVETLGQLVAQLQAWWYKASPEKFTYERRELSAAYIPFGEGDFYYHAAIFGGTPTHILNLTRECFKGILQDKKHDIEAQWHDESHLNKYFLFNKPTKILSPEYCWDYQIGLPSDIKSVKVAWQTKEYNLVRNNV

Row | SMILES | inhibition [%]
1 | O=c1ccn(C2O[C@H](COP(=O)(O)OP(=O)(O)C3O[C@H](CO)[C@@H](O)[C@H](O)[C@H]3O)[C@@H](O)[C@H]2O)c(=O)[nH]1 (stereo partly drawn) | 58

These compounds were tested on Vero (assay: In vitro antiviral activity was evaluated against vero cell lines infected with adenovirus type 2; non toxic at concentrations as high as 50000 uM). Settings: Chlorocebus sabaeus.
Assay type: functional, cell-based

Row | SMILES | Activity
2 | O=P(O)(O)[C@H]1O[C@@H](CO)[C@H](O)[C@H](O)[C@@H]1O (stereo in doubt; 19) | inactive
3 | O=P(O)(O)[C@H]1O[C@@H](CO)[C@H](O)[C@H](O)[C@@H]1O (stereo in doubt; 17) | inactive
4 | Nc1ncnc2c1ncn2C1O[C@H](COP(=O)(O)OP(=O)(O)C2O[C@H](CO)[C@@H](O)[C@H](O)[C@H]2O)[C@@H](O)[C@H]1O (stereo partly drawn) | inactive
5 | CC(=O)OP(=O)(O)C1OC(COCc2ccccc2)C(OCc2ccccc2)C(OCc2ccccc2)C1OCc1ccccc1 (stereo not drawn) | inactive
6 | O=P(O)(O)[C@H]1O[C@@H](CO)[C@@H](O)[C@H](O)[C@@H]1O | inactive

These compounds were tested against N-acetyllactosaminide alpha-1,3-galactosyltransferase (Mus musculus) (UniProt P23336) (assay: Inhibition of galactosyltransferase activity secreted by L1210 leukemia cells grown in mouse peritoneal ascites at 20 ug/mL (35 uM)). Settings: not given.
Assay type: cell-based
Procedure, shortened: as §1

Row | SMILES | inhibition [%]
7 | O=c1ccn(C2O[C@H](COP(=O)(O)OP(=O)(O)C3O[C@H](CO)[C@@H](O)[C@H](O)[C@H]3O)[C@@H](O)[C@H]2O)c(=O)[nH]1 (stereo partly drawn) | 50

Each compound was assayed on L1210 (assay: In vitro antitumor activity was evaluated against L1210 leukemia cell lines; No activity). Settings: Mus musculus.
Assay type: functional, cell-based

Row | SMILES | Cytotoxiciy
8 | O=P(O)(O)[C@H]1O[C@@H](CO)[C@H](O)[C@H](O)[C@@H]1O (stereo in doubt; 19) | No activity
9 | O=P(O)(O)[C@H]1O[C@@H](CO)[C@H](O)[C@H](O)[C@@H]1O (stereo in doubt; 17) | No activity
10 | Nc1ncnc2c1ncn2C1O[C@H](COP(=O)(O)OP(=O)(O)C2O[C@H](CO)[C@@H](O)[C@H](O)[C@H]2O)[C@@H](O)[C@H]1O (stereo partly drawn) | No activity
11 | CC(=O)OP(=O)(O)C1OC(COCc2ccccc2)C(OCc2ccccc2)C(OCc2ccccc2)C1OCc1ccccc1 (stereo not drawn) | No activity
12 | O=P(O)(O)[C@H]1O[C@@H](CO)[C@@H](O)[C@H](O)[C@@H]1O | No activity

These compounds were tested on Vero (assay: In vitro antiviral activity was evaluated against vero cell lines infected with herpes simplex virus type-2; non toxic at concentrations as high as 50000 uM). Settings: Chlorocebus sabaeus.
Assay type: functional, cell-based

Row | SMILES | Activity
13 | O=P(O)(O)[C@H]1O[C@@H](CO)[C@H](O)[C@H](O)[C@@H]1O (stereo in doubt; 19) | inactive
14 | O=P(O)(O)[C@H]1O[C@@H](CO)[C@H](O)[C@H](O)[C@@H]1O (stereo in doubt; 17) | inactive
15 | Nc1ncnc2c1ncn2C1O[C@H](COP(=O)(O)OP(=O)(O)C2O[C@H](CO)[C@@H](O)[C@H](O)[C@H]2O)[C@@H](O)[C@H]1O (stereo partly drawn) | inactive
16 | CC(=O)OP(=O)(O)C1OC(COCc2ccccc2)C(OCc2ccccc2)C(OCc2ccccc2)C1OCc1ccccc1 (stereo not drawn) | inactive
17 | O=P(O)(O)[C@H]1O[C@@H](CO)[C@@H](O)[C@H](O)[C@@H]1O | inactive

These compounds were tested on WIL2 (assay: In vitro antitumor activity was evaluated against human B-lymphoblastic leukemia cell lines; Slight activity). Settings: not given.
Assay type: functional, cell-based

Row | SMILES | Cytotoxiciy
18 | Nc1ncnc2c1ncn2C1O[C@H](COP(=O)(O)OP(=O)(O)C2O[C@H](CO)[C@@H](O)[C@H](O)[C@H]2O)[C@@H](O)[C@H]1O (stereo partly drawn) | Weak activity

Each compound was assayed on Vero (assay: In vitro antiviral activity was evaluated against vero cell lines infected with Parainfluenza virus type 3; non toxic at concentrations as high as 50000 uM). Settings: Chlorocebus sabaeus.
Assay type: functional, cell-based

Row | SMILES | Activity
19 | O=P(O)(O)[C@H]1O[C@@H](CO)[C@H](O)[C@H](O)[C@@H]1O (stereo in doubt; 19) | inactive
20 | O=P(O)(O)[C@H]1O[C@@H](CO)[C@H](O)[C@H](O)[C@@H]1O (stereo in doubt; 17) | inactive
21 | Nc1ncnc2c1ncn2C1O[C@H](COP(=O)(O)OP(=O)(O)C2O[C@H](CO)[C@@H](O)[C@H](O)[C@H]2O)[C@@H](O)[C@H]1O (stereo partly drawn) | inactive
22 | CC(=O)OP(=O)(O)C1OC(COCc2ccccc2)C(OCc2ccccc2)C(OCc2ccccc2)C1OCc1ccccc1 (stereo not drawn) | inactive
23 | O=P(O)(O)[C@H]1O[C@@H](CO)[C@@H](O)[C@H](O)[C@@H]1O | inactive

The compounds below were run on CCRF-CEM (assay: In vitro antitumor activity was evaluated against human T-lymphoblastic leukemia cell lines; Slight activity). Settings: not given.
Assay type: functional, cell-based

Row | SMILES | Cytotoxiciy
24 | Nc1ncnc2c1ncn2C1O[C@H](COP(=O)(O)OP(=O)(O)C2O[C@H](CO)[C@@H](O)[C@H](O)[C@H]2O)[C@@H](O)[C@H]1O (stereo partly drawn) | Weak activity

These compounds were tested on Vero (assay: In vitro antiviral activity was evaluated against vero cell lines infected with influenza virus; Slightly active at concentrations as high as 50000 uM). Settings: Chlorocebus sabaeus.
Assay type: functional, cell-based

Row | SMILES | Activity
25 | O=P(O)(O)[C@H]1O[C@@H](CO)[C@@H](O)[C@H](O)[C@@H]1O | inactive

The compounds below were run on Vero (assay: In vitro antiviral activity was evaluated against vero cell lines infected with visna virus; non toxic at concentrations as high as 50000 uM). Settings: Chlorocebus sabaeus.
Assay type: functional, cell-based

Row | SMILES | Activity
26 | O=P(O)(O)[C@H]1O[C@@H](CO)[C@H](O)[C@H](O)[C@@H]1O (stereo in doubt; 19) | inactive
27 | O=P(O)(O)[C@H]1O[C@@H](CO)[C@H](O)[C@H](O)[C@@H]1O (stereo in doubt; 17) | inactive
28 | Nc1ncnc2c1ncn2C1O[C@H](COP(=O)(O)OP(=O)(O)C2O[C@H](CO)[C@@H](O)[C@H](O)[C@H]2O)[C@@H](O)[C@H]1O (stereo partly drawn) | inactive
29 | CC(=O)OP(=O)(O)C1OC(COCc2ccccc2)C(OCc2ccccc2)C(OCc2ccccc2)C1OCc1ccccc1 (stereo not drawn) | inactive
30 | O=P(O)(O)[C@H]1O[C@@H](CO)[C@@H](O)[C@H](O)[C@@H]1O | inactive

Each compound was assayed on Vero (assay: In vitro antiviral activity was evaluated against vero cell lines infected with rhino virus; non toxic at concentrations as high as 50000 uM). Settings: Chlorocebus sabaeus.
Assay type: functional, cell-based

Row | SMILES | Activity
31 | O=P(O)(O)[C@H]1O[C@@H](CO)[C@H](O)[C@H](O)[C@@H]1O (stereo in doubt; 19) | inactive
32 | O=P(O)(O)[C@H]1O[C@@H](CO)[C@H](O)[C@H](O)[C@@H]1O (stereo in doubt; 17) | inactive
33 | Nc1ncnc2c1ncn2C1O[C@H](COP(=O)(O)OP(=O)(O)C2O[C@H](CO)[C@@H](O)[C@H](O)[C@H]2O)[C@@H](O)[C@H]1O (stereo partly drawn) | inactive
34 | CC(=O)OP(=O)(O)C1OC(COCc2ccccc2)C(OCc2ccccc2)C(OCc2ccccc2)C1OCc1ccccc1 (stereo not drawn) | inactive
35 | O=P(O)(O)[C@H]1O[C@@H](CO)[C@@H](O)[C@H](O)[C@@H]1O | Slightly active

These compounds were tested on CCRF-CEM (assay: In vitro antitumor activity was evaluated against human T-lymphoblastic leukemia cell lines; no = No activity). Settings: not given.
Assay type: functional, cell-based

Row | SMILES | Cytotoxiciy
36 | O=P(O)(O)[C@H]1O[C@@H](CO)[C@H](O)[C@H](O)[C@@H]1O (stereo in doubt; 19) | No activity
37 | O=P(O)(O)[C@H]1O[C@@H](CO)[C@H](O)[C@H](O)[C@@H]1O (stereo in doubt; 17) | No activity
38 | CC(=O)OP(=O)(O)C1OC(COCc2ccccc2)C(OCc2ccccc2)C(OCc2ccccc2)C1OCc1ccccc1 (stereo not drawn) | No activity
39 | O=P(O)(O)[C@H]1O[C@@H](CO)[C@@H](O)[C@H](O)[C@@H]1O | No activity

These compounds were tested on WIL2 (assay: In vitro antitumor activity was evaluated against human B-lymphoblastic leukemia cell lines; no = No activity). Settings: not given.
Assay type: functional, cell-based

Row | SMILES | Cytotoxiciy
40 | O=P(O)(O)[C@H]1O[C@@H](CO)[C@H](O)[C@H](O)[C@@H]1O (stereo in doubt; 19) | No activity
41 | O=P(O)(O)[C@H]1O[C@@H](CO)[C@H](O)[C@H](O)[C@@H]1O (stereo in doubt; 17) | No activity
42 | CC(=O)OP(=O)(O)C1OC(COCc2ccccc2)C(OCc2ccccc2)C(OCc2ccccc2)C1OCc1ccccc1 (stereo not drawn) | No activity
43 | O=P(O)(O)[C@H]1O[C@@H](CO)[C@@H](O)[C@H](O)[C@@H]1O | No activity

Source: ChEMBL document CHEMBL1123855, “Synthesis of glycopyranosylphosphonate analogues of certain natural nucleoside diphosphate sugars as potential inhibitors of glycosyltransferases” (J Med Chem, 1987)
